Test results taken from ChEMBL document CHEMBL3525985, “Regiospecificity and stereospecificity of human UDP-glucuronosyltransferases in the glucuronidation of estriol, 16-epiestriol, 17-epiestriol, and 13-epiestradiol” (Drug Metab Dispos, 2013).
Values belong to the molecule of their own block, whether it stands above or below them.

What was measured:
Assay type in all cases: ADME
Details in all cases: recombinant enzyme
[1] = molecular target: T1, UDP-glucuronosyltransferase 2A1 (Homo sapiens, UniProt P0DTE4); assay: Drug metabolism assessed as recombinant human C-terminal His-tagged UGT2A1-mediated 13-epiestradiol-3-glucuronide/13-epiestradiol-17-glucuronide formation at 200 uM after 15 to 60 mins by HPLC analysis in presence of UDPGA
T1 sequence (P0DTE4 whole entry): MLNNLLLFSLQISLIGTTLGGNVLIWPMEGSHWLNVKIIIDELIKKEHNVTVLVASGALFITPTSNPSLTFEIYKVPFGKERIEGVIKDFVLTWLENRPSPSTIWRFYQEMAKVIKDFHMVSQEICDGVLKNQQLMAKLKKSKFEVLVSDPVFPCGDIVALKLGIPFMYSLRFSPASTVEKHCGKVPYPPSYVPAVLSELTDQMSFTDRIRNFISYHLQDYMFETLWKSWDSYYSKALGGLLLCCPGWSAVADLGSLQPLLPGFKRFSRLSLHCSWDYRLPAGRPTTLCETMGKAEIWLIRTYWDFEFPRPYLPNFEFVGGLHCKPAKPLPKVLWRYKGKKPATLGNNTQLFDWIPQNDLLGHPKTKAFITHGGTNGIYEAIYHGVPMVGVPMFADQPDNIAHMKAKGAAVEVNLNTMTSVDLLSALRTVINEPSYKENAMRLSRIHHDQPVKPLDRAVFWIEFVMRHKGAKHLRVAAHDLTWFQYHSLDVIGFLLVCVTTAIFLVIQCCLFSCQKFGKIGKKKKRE
Outline: (§1)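 Screening at a single substrate concentration of 200 μM, in triplicate. The reaction used 5 or 50 µg of UGT-enriched insect cell membranes in 50 mM phosphate pH 7.4 with 10 mM MgCl₂ and 5 mM UDPGA, 10% final DMSO. Incubation was 15–60 min at 37°C. Perchloric acid stopped the reaction and supernatants were analysed by HPLC. Controls lacked UDPGA. Rates were normalized to relative UGT expression level.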

[2] = molecular target: T2, UDP-glucuronosyltransferase 1A3 (Homo sapiens, UniProt P35503); assay: Drug metabolism assessed as recombinant human C-terminal His-tagged UGT1A3-mediated 13-epiestradiol-3-glucuronide formation at 200 uM after 15 to 60 mins by HPLC analysis in presence of UDPGA; outline: as §1
T2 sequence (P35503 whole entry): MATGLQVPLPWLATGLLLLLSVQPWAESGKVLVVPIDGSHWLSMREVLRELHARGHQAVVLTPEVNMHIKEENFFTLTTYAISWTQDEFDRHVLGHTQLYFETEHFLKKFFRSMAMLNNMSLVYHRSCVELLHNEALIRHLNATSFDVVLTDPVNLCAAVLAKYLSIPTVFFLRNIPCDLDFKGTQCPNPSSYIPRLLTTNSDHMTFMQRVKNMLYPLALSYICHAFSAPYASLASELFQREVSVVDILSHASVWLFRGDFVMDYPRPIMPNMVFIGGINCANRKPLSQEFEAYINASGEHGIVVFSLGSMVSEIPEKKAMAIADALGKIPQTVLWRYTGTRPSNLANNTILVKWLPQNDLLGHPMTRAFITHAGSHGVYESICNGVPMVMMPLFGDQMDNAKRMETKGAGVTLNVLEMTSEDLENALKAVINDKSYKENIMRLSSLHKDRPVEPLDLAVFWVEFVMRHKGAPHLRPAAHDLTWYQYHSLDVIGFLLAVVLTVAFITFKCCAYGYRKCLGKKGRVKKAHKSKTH

[3] = molecular target: T3, UDP-glucuronosyltransferase 2B17 (Homo sapiens, UniProt O75795); assay: Drug metabolism assessed as recombinant human C-terminal His-tagged UGT2B17-mediated 16-epiestriol-16-glucuronide formation after 15 to 60 mins by Michaelis-Menten equation analysis in presence of UDPGA
T3 sequence (O75795 whole entry): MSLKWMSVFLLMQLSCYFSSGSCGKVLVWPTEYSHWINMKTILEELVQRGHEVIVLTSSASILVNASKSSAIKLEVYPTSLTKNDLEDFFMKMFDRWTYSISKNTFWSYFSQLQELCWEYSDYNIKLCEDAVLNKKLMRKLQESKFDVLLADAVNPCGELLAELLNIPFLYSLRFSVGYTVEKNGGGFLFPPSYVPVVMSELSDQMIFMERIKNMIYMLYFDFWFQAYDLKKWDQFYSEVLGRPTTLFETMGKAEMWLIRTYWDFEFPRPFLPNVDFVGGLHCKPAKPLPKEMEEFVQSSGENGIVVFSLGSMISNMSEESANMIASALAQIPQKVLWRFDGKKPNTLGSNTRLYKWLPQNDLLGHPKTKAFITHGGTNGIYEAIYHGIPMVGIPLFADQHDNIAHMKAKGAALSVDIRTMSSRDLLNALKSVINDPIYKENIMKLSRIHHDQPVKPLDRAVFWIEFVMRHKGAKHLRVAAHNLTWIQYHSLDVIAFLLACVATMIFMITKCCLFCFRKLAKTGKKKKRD

[4] = molecular target: T4, UDP-glucuronosyltransferase 1A10 (Homo sapiens, UniProt Q9HAW8); assay: Drug metabolism assessed as recombinant human C-terminal His-tagged UGT1A10-mediated estriol-3-glucuronide formation after 15 to 60 mins by Michaelis-Menten equation analysis in presence of UDPGA
T4 sequence (Q9HAW8 whole entry): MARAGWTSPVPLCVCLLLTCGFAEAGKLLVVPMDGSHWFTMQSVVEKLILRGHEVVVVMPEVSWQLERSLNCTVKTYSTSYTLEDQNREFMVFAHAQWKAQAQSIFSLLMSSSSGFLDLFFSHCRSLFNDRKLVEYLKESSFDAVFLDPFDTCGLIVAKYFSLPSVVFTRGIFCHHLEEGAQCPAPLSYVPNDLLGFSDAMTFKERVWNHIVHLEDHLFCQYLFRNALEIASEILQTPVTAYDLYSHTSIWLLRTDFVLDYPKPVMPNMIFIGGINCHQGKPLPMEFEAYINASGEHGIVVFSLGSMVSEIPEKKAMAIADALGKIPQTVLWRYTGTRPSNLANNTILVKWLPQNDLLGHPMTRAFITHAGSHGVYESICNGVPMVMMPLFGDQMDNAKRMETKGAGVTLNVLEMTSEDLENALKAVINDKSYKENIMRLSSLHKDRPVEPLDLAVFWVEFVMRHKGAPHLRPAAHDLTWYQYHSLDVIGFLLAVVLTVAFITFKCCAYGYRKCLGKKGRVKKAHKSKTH
Outline: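 For kinetics, the aglycone ranged from 0.2 to 300 μM in DMSO (10% final) with 5 mM UDPGA, 10 mM MgCl₂ and 50 mM phosphate pH 7.4. Enzyme was UGT-enriched insect cell membranes. Incubation was 15–60 min at 37°C, in triplicate, keeping substrate consumption ≤10%. Products were measured by HPLC and fitted to Michaelis-Menten. Rates were normalized to expression level.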

Drug metabolism [1]: metabolite_detected
Drug metabolism [2]: metabolite_detected
SMILES: C[C@@]12CC[C@@H]3c4ccc(O)cc4CC[C@H]3[C@@H]1CC[C@@H]2O

Drug metabolism [3]: 5 pmol/min/mg
SMILES: C[C@]12CC[C@@H]3c4ccc(O)cc4CC[C@H]3[C@@H]1C[C@H](O)[C@@H]2O [EPIESTRIOL]

Drug metabolism [4]: 840 pmol/min/mg
SMILES: C[C@]12CC[C@@H]3c4ccc(O)cc4CC[C@H]3[C@@H]1C[C@@H](O)[C@@H]2O [ESTRIOL]
